Rows were chosen to be rich in hits. Some 1.8% of all compounds tested hit in one or more screens of this group.
NPY-Y2 antag – antagonists of human neuropeptide Y receptor Y2; P49146; NPY-Y2 expressing cells, antagonist mode; inhibition, % at 2.7 µM; 140,000 tested, 0.99% active; in the data active means inhibition above about 17%;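 further: 0% = vehicle with agonist challenge and 100% = reference antagonist with challenge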
NPY1 pot ag – potentiators or agonists of human neuropeptide Y receptor Y1 | activation, % at 3.6 µM | P25929 | NPY-Y1 expressing cells, potentiator/agonist activation | 220,000 tested, 0.37% active; in the data active means activation above about 33%, passing the limit was not always enough;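 further: cells stimulated with NPY at EC10 then isoproterenol at EC100; 0% = low agonist plus stimulus and 100% = saturating agonist plus stimulus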
Target sequence (P25929 whole entry, looked up): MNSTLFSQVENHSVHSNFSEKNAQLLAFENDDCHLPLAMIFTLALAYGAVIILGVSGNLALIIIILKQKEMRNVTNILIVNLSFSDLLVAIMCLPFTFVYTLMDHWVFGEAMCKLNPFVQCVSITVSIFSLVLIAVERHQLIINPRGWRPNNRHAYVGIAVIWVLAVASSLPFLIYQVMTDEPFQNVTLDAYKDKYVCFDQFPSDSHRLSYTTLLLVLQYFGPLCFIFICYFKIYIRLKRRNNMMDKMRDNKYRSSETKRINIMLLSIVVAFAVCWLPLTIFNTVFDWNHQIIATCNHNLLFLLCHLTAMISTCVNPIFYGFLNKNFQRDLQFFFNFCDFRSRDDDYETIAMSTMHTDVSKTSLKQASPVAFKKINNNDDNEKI
NPY2 pot ag – potentiators or agonists of human neuropeptide Y receptor Y2 | cells expressing NPY-Y2, potentiator/agonist read-out | AID 1359 | P49146 | 220,000 tested, 0.45% active | activation, % at 3.6 µM; in the data active means activation above about 27%;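 further: cells stimulated with NPY near EC25 plus isoproterenol at EC100; 0% = vehicle plus submaximal agonist and 100% = vehicle plus saturating agonist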
NPY-Y1 antag – NPY-Y1 (human) receptor antagonism | HEK293-CNG Y1 cells, membrane potential fluorescence; NPY at EC95, then isoproterenol | inhibition, % at 3.6 µM | 200,000 tested, 1% active | AID 1040;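 active means inhibition above the campaign mean inhibition of all tested compounds plus 3 SD, cut at about 20% in these data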;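 further: 0% = DMSO wells given NPY plus isoproterenol and 100% = isoproterenol alone without NPY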
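Material: Y1- and CNG-channel-expressing HEK293 cells / Probe or stimulus: NPY 25 nM then isoproterenol 1 µM plus Ro 20-1724 25 µM / Doses: 3.6 µM single dose, DMSO 0.4% / Schedule: compound incubation 1 h at room temperature, readout 45 min post-stimulation / Signal: membrane potential fluorescence / Benchmarks: isoproterenol-only wells as full block versus NPY-plus-isoproterenol wells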
* = called active by the depositor.

Cc1cc(C)cc(NC(=S)N2CCC(NC(=O)c3ccccc3C)CC2)c1 was read as NPY1 pot ag -2.6, NPY2 pot ag -4.4 and NPY-Y1 antag 4.4.
Screening CN(C)CCn1c(C(=O)Nc2ccccc2)cc2ccccc21 returned NPY-Y2 antag 19.6*, NPY1 pot ag -67.0, NPY2 pot ag -36.0 and NPY-Y1 antag 38.1*.
For O=C(c1ccc(CSc2nc3ccncc3[nH]2)cc1)N1CCN(c2cccc(Cl)c2)CC1 the results were NPY-Y2 antag -1.1, NPY1 pot ag 50.0*, NPY2 pot ag 36.1* and NPY-Y1 antag 1.5.
`O=C(NC1CCCC1)C(c1ccncc1)N(C(=O)c1csnn1)C1CCCC1` (stereo not given) gave NPY1 pot ag 0.2, NPY2 pot ag 5.5 and NPY-Y1 antag -1.4.
Screening O=C(NCc1ccc2c(c1)OCO2)c1cc(-c2ccccc2)on1 returned NPY-Y2 antag 7.9, NPY1 pot ag -35.7, NPY2 pot ag 4.5 and NPY-Y1 antag -0.2.
Screening Cn1c(=N)n(CC(O)c2ccco2)c2ccccc21 (stereo not given) returned NPY-Y2 antag 4.2, NPY1 pot ag 0.2, NPY2 pot ag -25.8 and NPY-Y1 antag 7.5.
`CCOC(=O)Cn1c(=O)oc2cc(S(=O)(=O)Nc3cccc(C)c3)ccc21` gave NPY-Y2 antag -4.0, NPY1 pot ag 32.1*, NPY2 pot ag 42.7* and NPY-Y1 antag -6.2.
CC1CCN(S(=O)(=O)c2cc(C(=O)N3CCN(c4ncccn4)CC3)ccc2Br)CC1 was read as NPY-Y2 antag 6.5, NPY1 pot ag -25.6, NPY2 pot ag -4.8 and NPY-Y1 antag 0.7.
COc1cccc(-c2nnn(CC(=O)O)n2)c1 was read as NPY-Y2 antag 2.4, NPY1 pot ag -47.4, NPY2 pot ag -32.8 and NPY-Y1 antag 26.3*.
CCc1ccc(-c2nc(CN3CCC(C(=O)NCc4ccccc4OC)CC3)c(C)o2)cc1 was read as NPY-Y2 antag 18.0*, NPY1 pot ag -57.8, NPY2 pot ag -17.1 and NPY-Y1 antag 21.1*.
For CCN(CC)CCNc1ccc2nnc(CCNS(=O)(=O)c3ccc(C)cc3)n2n1 the results were NPY1 pot ag 20.1, NPY2 pot ag -6.6 and NPY-Y1 antag -5.1.
For Cc1cc(Br)ccc1NC(=O)CN1C(=O)C2C3CC(c4ccccc4)C(C3)C2C1=O (stereo not given) the results were NPY-Y2 antag -5.9, NPY1 pot ag 67.2*, NPY2 pot ag 53.2* and NPY-Y1 antag -21.7.
`CCSC(=O)N(CC)CC(=O)Nc1c(CC)cccc1CC` gave NPY-Y2 antag 19.6*, NPY1 pot ag -20.9, NPY2 pot ag -4.0 and NPY-Y1 antag 15.9.
CCN(CC)S(=O)(=O)c1ccc(N2CCOCC2)c(NS(=O)(=O)c2cc(C(C)(C)C)ccc2C)c1 was read as NPY-Y2 antag -1.7, NPY1 pot ag 3.9, NPY2 pot ag 3.4 and NPY-Y1 antag -2.4.
For CN1CCN(S(=O)(=O)c2cccc(C(=O)N(c3ccccn3)C3CCCCC3)c2)CC1 the results were NPY-Y2 antag 0.2, NPY1 pot ag 16.3, NPY2 pot ag -7.1 and NPY-Y1 antag -2.9.
For CCOc1ccccc1C(=O)Nc1ccsc1C(=O)OC the results were NPY-Y2 antag 19.7*, NPY1 pot ag -27.6, NPY2 pot ag -22.9 and NPY-Y1 antag 21.4*.
CCC1CCCCN1C(=O)c1ccc(OC2CCN(C(=O)C3CC3)CC2)cc1 (stereo not given) was read as NPY1 pot ag -5.9, NPY2 pot ag 1.2 and NPY-Y1 antag -1.0.
COc1ccc(CC(=O)N2CCN(c3ccc(C4=NNC(=O)CC4C)cc3)CC2)cc1 (stereo not given) was read as NPY-Y2 antag 82.9*, NPY1 pot ag -79.3, NPY2 pot ag -22.9 and NPY-Y1 antag 79.3*.
Cc1nc2sc3c(c2c(=O)n1/N=C/c1ccco1)CCCC3 was read as NPY-Y2 antag -0.1, NPY1 pot ag 104.4*, NPY2 pot ag 103.4* and NPY-Y1 antag -13.7.
Screening CCCOC(=O)CSC1=C(C#N)C(c2ccccc2OC)C(C#N)C(=O)N1 (stereo not given) returned NPY-Y2 antag -1.0, NPY1 pot ag 5.8, NPY2 pot ag 12.1 and NPY-Y1 antag -5.2.
`O=C1CCc2ccc(NC(=O)C3CC3)cc2N1` gave NPY1 pot ag 4.5, NPY2 pot ag -5.2 and NPY-Y1 antag -3.1.
Screening COc1ccc(C2(C)NC(=O)N(CC(=O)Nc3ccc(-c4nc5ccc(C)cc5s4)cc3)C2=O)cc1 (stereo not given) returned NPY1 pot ag 38.8*, NPY2 pot ag 56.2* and NPY-Y1 antag -12.2.
For CN(C)C(=O)CCCCCCCCC(=O)N(C)C the results were NPY1 pot ag 10.7 and NPY2 pot ag 2.2.
For Cc1nc(N2CCOCC2)c2oc3ccccc3c2n1 the results were NPY-Y2 antag -1.6, NPY1 pot ag -8.0, NPY2 pot ag 1.2 and NPY-Y1 antag 5.2.
For S=c1[nH]cc(-c2ccccc2)n1-c1cccc(Cl)c1 the results were NPY-Y2 antag -2.5, NPY1 pot ag 39.2*, NPY2 pot ag 32.4* and NPY-Y1 antag -5.7.
Screening Cc1ccccc1NC(=O)CSc1nc(N)c2c3c(sc2n1)CSC(C)(C)C3 returned NPY-Y2 antag 47.5*, NPY1 pot ag -60.0, NPY2 pot ag -22.6 and NPY-Y1 antag 32.0*.
`CC(C)(C)c1ccc(Oc2ccc(NC(=O)c3ccco3)cn2)cc1` gave NPY1 pot ag 53.9* and NPY2 pot ag 57.6*.
For COc1ccc(CN(C(=O)Cc2cccs2)C(C(=O)NC2CCCC2)c2ccncc2)cc1 (stereo not given) the results were NPY-Y2 antag 0.2, NPY1 pot ag 14.8, NPY2 pot ag 0.0 and NPY-Y1 antag -1.0.
For CCC(C)(C)n1nnnc1C(c1ccc(C)cc1)N1CCC(C)CC1 (stereo not given) the results were NPY-Y2 antag 20.0*, NPY1 pot ag -16.7, NPY2 pot ag -9.1 and NPY-Y1 antag 39.0*.
O=C(N/N=C/c1ccc([N+](=O)[O-])o1)c1cc2ccccc2o1 was read as NPY1 pot ag 10.2 and NPY2 pot ag 0.1.
N#Cc1nc(Cc2ccccc2)oc1N1CCN(c2cccc(Cl)c2)CC1 was read as NPY-Y2 antag 0.0, NPY1 pot ag -29.1, NPY2 pot ag 16.7 and NPY-Y1 antag 8.0.
`COc1ccc2[nH]cc(C(=O)CNc3nc(C)cs3)c2c1` gave NPY-Y2 antag -10.5, NPY1 pot ag 47.9*, NPY2 pot ag 39.2* and NPY-Y1 antag -17.9.
For Cc1noc(C)c1C(=O)OCC(=O)Nc1cc(Cl)ccc1Oc1ccccc1 the results were NPY-Y2 antag 22.1*, NPY1 pot ag -20.0, NPY2 pot ag -15.6 and NPY-Y1 antag 23.2*.
Screening CCOc1ccc(-c2nc(C#N)c(NCc3ccc4c(c3)OCO4)o2)cc1 returned NPY-Y2 antag 9.0, NPY1 pot ag -8.3, NPY2 pot ag -6.0 and NPY-Y1 antag 5.2.
For OC1(c2ccc(F)cc2)CN(c2ccccc2)C2=[N+]1CCS2 (stereo not given) the results were NPY-Y2 antag 5.5, NPY1 pot ag 108.2*, NPY2 pot ag 92.5* and NPY-Y1 antag 4.7.
`C=CCc1ccccc1OCC(O)CN1CCN(c2ccc(OC)cc2)CC1` (stereo not given) gave NPY-Y2 antag 3.7, NPY1 pot ag 90.7*, NPY2 pot ag 80.3* and NPY-Y1 antag -15.2.
For COc1ccc(NC(=O)CC2C(=O)N(c3ccc(Cl)cc3)C(=S)N2CCc2ccncc2)cc1 (stereo not given) the results were NPY-Y2 antag -2.0, NPY1 pot ag 31.8, NPY2 pot ag 12.7 and NPY-Y1 antag -9.6.
